Reference: ChEMBL document CHEMBL2177062, “Bile acid-based 1,2,4-trioxanes: synthesis and antimalarial assessment” (J Med Chem, 2012)
Active and inactive are the calls of the source. The calls are words filed in the database; no cut-off is given here.

Experiments:
[1] = Lipophilicity, log P of the compound; assay type: physicochemical; details: octanol/water
Outline: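 log P calculated in silico, not measured experimentally.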

[2] = tested on: Plasmodium yoelii nigeriensis; experiment: Antimalarial activity in multidrug-resistant Plasmodium yoelii nigeriensis infected Swiss mouse assessed as suppression of parasitaemia at 24 mg/kg, po two devided dose daily for 4 days; assay type: functional
Outline: (§1)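 Swiss mice of either sex (20 2 g) inoculated ip with 1 × 10⁶ MDR P. yoelii nigeriensis parasites on day 0. Five mice per dose, given oral doses in groundnut oil from day 0 to 3, twice daily. Parasitaemia read from thin blood smears on day 4. Suppression = [(C − T)/C] × 100 versus untreated controls. 100% means no parasites seen in 50 oil-immersion fields.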

[3] = tested on: Plasmodium yoelii nigeriensis; experiment: Antimalarial activity in multidrug-resistant Plasmodium yoelii nigeriensis infected Swiss mouse assessed as suppression of parasitaemia at 48 mg/kg, po two devided dose daily for 4 days; assay type: functional; outline: as §1
[4] = tested on: Plasmodium yoelii nigeriensis; experiment: Antimalarial activity in multidrug-resistant Plasmodium yoelii nigeriensis infected Swiss mouse assessed as suppression of parasitaemia at 96 mg/kg, po two devided dose daily for 4 days; assay type: functional; outline: as §1
[5] = tested on: Plasmodium yoelii nigeriensis; experiment: Antimalarial activity in multidrug-resistant Plasmodium yoelii nigeriensis infected Swiss mouse assessed as disease cure at 24 mg/kg, po two devided dose daily for 4 days by 28 day survival assay; assay type: functional
Outline: (§2)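 Swiss mice of either sex (20 2 g) inoculated ip with 1 × 10⁶ MDR P. yoelii nigeriensis (chloroquine-, mefloquine-, halofantrine-resistant) parasites on day 0. Five mice per dose. Oral dosing in groundnut oil (0.1 mL per dose) from day 0 to 3, as two divided doses daily. Thin blood smears on day 4, then twice weekly to day 28. Mice without patent infection by day 28 scored cured; % protection = fraction of mice cured. β-arteether as positive control.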

[6] = tested on: Plasmodium yoelii nigeriensis; experiment: Antimalarial activity in multidrug-resistant Plasmodium yoelii nigeriensis infected Swiss mouse assessed as disease cure at 48 mg/kg, po two devided dose daily for 4 days by 28 day survival assay; assay type: functional, organism-based; parameters: dose 48 mg/kg; outline: as §2
[7] = tested on: Plasmodium yoelii nigeriensis; experiment: Antimalarial activity in multidrug-resistant Plasmodium yoelii nigeriensis infected Swiss mouse assessed as disease cure at 96 mg/kg, po two devided dose daily for 4 days by 28 day survival assay; assay type: functional; outline: as §2
[8] = tested on: Plasmodium yoelii nigeriensis; experiment: Antimalarial activity in multidrug-resistant Plasmodium yoelii nigeriensis infected Swiss mouse assessed as suppression of parasitaemia at 12 mg/kg, po two devided dose daily for 4 days; assay type: functional; outline: as §1
[9] = tested on: Plasmodium yoelii nigeriensis; experiment: Antimalarial activity in multidrug-resistant Plasmodium yoelii nigeriensis infected Swiss mouse assessed as disease cure at 12 mg/kg, po two devided dose daily for 4 days by 28 day survival assay; assay type: functional, organism-based; parameters: dose 12 mg/kg; outline: as §2

Structure (SMILES) | logP [1] | Activity [2] | Activity [3] | Activity ([4]; 96 mg/kg) | Activity [5] | Activity [6] | Activity [7] | further results
C=C(c1ccc(Br)cc1)[C@@H]1CO[C@@]2(CC[C@@]3(C)[C@H](CC[C@@H]4[C@@H]3CC[C@]3(C)[C@@H](C(C)=O)CC[C@@H]43)C2)OO1 (relative stereo; form 1) [listing 1 of 2 here] | 8.03 | 100% | 100% | 100% | – | – | – | –
C=C(c1ccc(F)cc1)[C@@H]1CO[C@@]2(CC[C@@]3(C)[C@H](CC[C@@H]4[C@@H]3CC[C@]3(C)[C@@H](C(C)=O)CC[C@@H]43)C2)OO1 (relative stereo; form 1) [listing 1 of 2 here] | – | – | – | – | – | – | – | Activity ([3]; 48 mg/kg): 88.03%
C=C(c1ccc(Br)cc1)[C@@H]1CO[C@@]2(CC[C@@]3(C)[C@H](CC[C@@H]4[C@@H]3CC[C@]3(C)[C@@H](C(C)=O)CC[C@@H]43)C2)OO1 (relative stereo; form 1) [listing 2 of 2 here] | – | – | – | – | inactive | inactive | Active | –
C=C(c1ccc(F)cc1)[C@@H]1CO[C@@]2(CC[C@@]3(C)[C@H](CC[C@@H]4[C@@H]3CC[C@]3(C)[C@@H](C(C)=O)CC[C@@H]43)C2)OO1 (relative stereo; form 1) [listing 2 of 2 here] | – | – | – | – | – | inactive | – | –
C=C(c1ccccc1)[C@@H]1CO[C@@]2(CC[C@@]3(C)[C@H](CC[C@@H]4[C@@H]3CC[C@]3(C)[C@@H](O)CC[C@@H]43)C2)OO1 (relative stereo; form 2) [listing 1 of 2 here] | 6.44 | 100% | 100% | 100% | – | – | – | Activity [8]: 88.7%
C=C(c1ccc(F)cc1)[C@@H]1CO[C@@]2(CC[C@@]3(C)[C@H](CC[C@@H]4[C@@H]3CC[C@]3(C)[C@@H](O)CC[C@@H]43)C2)OO1 (relative stereo; form 2) [listing 1 of 2 here] | 6.66 | 100% | 100% | – | – | – | – | Activity [8]: 95.48%; Activity [4]: 100%
C=C(c1ccc(Br)cc1)[C@@H]1CO[C@@]2(CC[C@@]3(C)[C@H](CC[C@@H]4[C@@H]3CC[C@]3(C)[C@@H](O)CC[C@@H]43)C2)OO1 (relative stereo; form 2) [listing 1 of 2 here] | 7.27 | 100% | 100% | 100% | – | – | – | Activity [8]: 44.5%
C=C(c1ccccc1)[C@@H]1CO[C@@]2(CC[C@@]3(C)[C@H](CC[C@@H]4[C@@H]3CC[C@]3(C)[C@@H](C(C)=O)CC[C@@H]43)C2)OO1 (relative stereo; form 2) [listing 1 of 2 here] | 7.2 | 100% | 100% | 100% | 60% | – | – | –
C=C(c1ccc(F)cc1)[C@@H]1CO[C@@]2(CC[C@@]3(C)[C@H](CC[C@@H]4[C@@H]3CC[C@]3(C)[C@@H](C(C)=O)CC[C@@H]43)C2)OO1 (relative stereo; form 2) [listing 1 of 2 here] | 7.36 | 100% | – | – | 60% | – | – | Activity ([3]; 48 mg/kg): 100%; Activity [4]: 100%
C=C(c1ccc(Cl)cc1)[C@@H]1CO[C@@]2(CC[C@@]3(C)[C@H](CC[C@@H]4[C@@H]3CC[C@]3(C)[C@@H](C(C)=O)CC[C@@H]43)C2)OO1 (relative stereo; form 2) [listing 1 of 2 here] | 7.76 | 100% | 100% | 100% | 60% | – | – | –
C=C(c1ccccc1)[C@@H]1CO[C@@]2(CC[C@@]3(C)[C@H](CC[C@@H]4[C@@H]3CC[C@]3(C)[C@@H]([C@H](C)C(C)=O)CC[C@@H]43)C2)OO1 (relative stereo; form 2) | – | – | – | 100% | – | – | 60% | –
C=C(c1ccc(F)cc1)[C@@H]1CO[C@@]2(CC[C@@]3(C)[C@H](CC[C@@H]4[C@@H]3CC[C@]3(C)[C@@H]([C@H](C)C(C)=O)CC[C@@H]43)C2)OO1 (relative stereo; form 2) | – | – | – | 100% | – | – | 60% | –
C=C(c1ccccc1)[C@@H]1CO[C@@]2(CC[C@@]3(C)[C@H](CC[C@@H]4[C@@H]3CC[C@]3(C)[C@@H]([C@H](C)CCC(=O)OC)CC[C@@H]43)C2)OO1 (relative stereo; form 2) | – | – | – | 43.56% | – | – | – | –
C=C(c1ccc(Br)cc1)[C@@H]1CO[C@@]2(CC[C@@]3(C)[C@H](CC[C@@H]4[C@@H]3CC[C@]3(C)[C@@H](O)CC[C@@H]43)C2)OO1 (relative stereo; form 2) [listing 2 of 2 here] | – | – | – | – | Active | Active | Active | Activity [9]: inactive
C=C(c1ccc(Cl)cc1)[C@@H]1CO[C@@]2(CC[C@@]3(C)[C@H](CC[C@@H]4[C@@H]3CC[C@]3(C)[C@@H](C(C)=O)CC[C@@H]43)C2)OO1 (relative stereo; form 2) [listing 2 of 2 here] | – | – | – | – | – | Active | Active | –
C=C(c1ccc(F)cc1)[C@@H]1CO[C@@]2(CC[C@@]3(C)[C@H](CC[C@@H]4[C@@H]3CC[C@]3(C)[C@@H](C(C)=O)CC[C@@H]43)C2)OO1 (relative stereo; form 2) [listing 2 of 2 here] | – | – | – | – | – | Active | Active | –
C=C(c1ccc(F)cc1)[C@@H]1CO[C@@]2(CC[C@@]3(C)[C@H](CC[C@@H]4[C@@H]3CC[C@]3(C)[C@@H](O)CC[C@@H]43)C2)OO1 (relative stereo; form 2) [listing 2 of 2 here] | – | – | – | – | Active | Active | Active | Activity [9]: inactive
C=C(c1ccccc1)[C@@H]1CO[C@@]2(CC[C@@]3(C)[C@H](CC[C@@H]4[C@@H]3CC[C@]3(C)[C@@H](C(C)=O)CC[C@@H]43)C2)OO1 (relative stereo; form 2) [listing 2 of 2 here] | – | – | – | – | – | Active | Active | –
C=C(c1ccccc1)[C@@H]1CO[C@@]2(CC[C@@]3(C)[C@H](CC[C@@H]4[C@@H]3CC[C@]3(C)[C@@H](O)CC[C@@H]43)C2)OO1 (relative stereo; form 2) [listing 2 of 2 here] | – | – | – | – | Active | Active | Active | Activity [9]: inactive
CCO[C@H]1O[C@@H]2O[C@@]3(C)CC[C@H]4[C@H](C)CC[C@@H]([C@H]1C)[C@@]24OO3 [ARTEMOTIL] | – | 100% | 100% | – | 20% | Active | – | –
